{"data": "Published values gathered from unrelated publications", "PDGFRA D842V": "Platelet-derived growth factor receptor alpha (PDGFRA, Homo sapiens, UniProt P16234, D842V)", "PDGFRA": "Platelet-derived growth factor receptor alpha (PDGFRA, Homo sapiens, UniProt P16234)", "PDGFRA V561D": "Platelet-derived growth factor receptor alpha (PDGFRA, Homo sapiens, UniProt P16234, V561D)", "note": "Lines come from different studies, so protocols differ."}
{"Compound": "COc1cc2ncnc(Nc3ccc(Oc4ccccc4)c(C)c3C)c2cc1OC", "target": "PDGFRA D842V", "read-out": "enzyme activity", "mode": "inhibitor", "tested at": "1 µM", "measurement": "inhibition", "value": "3%"}
{"Compound": "CC(C)(O)[C@H]1CC[C@H](Nc2ccc3ncc(-c4cccc(C(F)(F)F)c4)n3n2)CC1", "target": "PDGFRA", "read-out": "enzyme activity", "mode": "inhibitor", "tested at": "1 µM", "measurement": "remaining activity", "value": "44.5%"}
{"Compound": "Cc1cnc(NC2CCOCC2)nc1-n1cnc(C(=O)NC(CN)c2cc(F)cc(Cl)c2)c1 (stereo not drawn)", "target": "PDGFRA", "read-out": "enzyme activity", "mode": "inhibitor", "method": "radiometric", "tested at": "1 µM", "measurement": "remaining activity", "value": "94%"}
{"Compound": "COc1cc(-c2cc(-c3ccc(N4CCNCC4)cc3)cnc2N)cc(OC)c1OC", "target": "PDGFRA V561D", "read-out": "enzyme activity", "mode": "inhibitor", "tested at": "0.1 µM", "measurement": "inhibition", "value": "45%"}
{"Compound": "Nc1ncnc2occ(-c3ccc(NC(=O)Nc4cc(C(F)(F)F)ccc4F)cc3)c12", "target": "PDGFRA", "read-out": "enzyme activity", "mode": "inhibitor", "tested at": "20 µM", "measurement": "remaining activity", "value": "0.05%"}
{"Compound": "CCc1ccccc1C(=O)Nc1n[nH]c2c(C)c(F)c(C3C(C#N)=C(C)N(C)C(C)=C3C#N)cc12", "target": "PDGFRA", "read-out": "cell-free assay", "method": "competition with immobilised ligand", "tested at": "1 µM", "measurement": "remaining binding", "value": "100%"}
{"Compound": "CS(=O)(=O)CCNCc1ccc(-c2ccc3ncnc(Nc4ccc(OCc5cccc(F)c5)c(Cl)c4)c3c2)o1", "target": "PDGFRA", "read-out": "cell-free assay", "tested at": "0.5 µM", "measurement": "remaining signal", "value": "108%"}
{"Compound": "CNC(=O)Nc1ccc2c(c1)[C@@]1(CC2)OC(=O)N(CC(=O)N(Cc2ccc(F)cc2)[C@@H](C)C(F)(F)F)C1=O", "target": "PDGFRA", "read-out": "cell-free assay", "method": "competition with immobilised ligand", "tested at": "1 µM", "measurement": "remaining binding", "value": "83%"}
{"Compound": "Cc1ccc(C(=O)Nc2ccc(CN3CCN(C)CC3)c(C(F)(F)F)c2)cc1C#Cc1cnc2cccnn12", "target": "PDGFRA", "read-out": "enzyme activity", "mode": "inhibitor", "tested at": "23.5 nM", "measurement": "remaining activity", "value": "5.3%"}
{"Compound": "Cc1ccc(C(=O)NCc2ccsc2)cc1C#Cc1cn(C(C)C)c2ncnc(N)c12", "target": "PDGFRA", "read-out": "enzyme activity", "mode": "inhibitor", "tested at": "1 µM", "measurement": "activity vs control", "value": "4%"}
{"Compound": "N#CCCc1ccc2c(c1)-c1[nH]c3ccc([N+](=O)[O-])cc3c1CC(=O)N2", "target": "PDGFRA", "read-out": "cell-free assay", "tested at": "0.5 µM", "measurement": "remaining signal", "value": "87.4%"}
{"Compound": "O=C(Nc1ccc(Oc2ccc(F)cc2)cc1)N1CCc2ncccc2[C@H]1c1ccc(F)cc1", "target": "PDGFRA", "read-out": "cell-free assay", "method": "competition with immobilised ligand", "tested at": "1 µM", "measurement": "remaining binding", "value": "95%"}
{"Compound": "CNC(=O)c1cc(Oc2ccc(NC(=O)Nc3ccc(Cl)c(C(F)(F)F)c3)cc2)ccn1", "target": "PDGFRA V561D", "read-out": "enzyme activity", "mode": "inhibitor", "tested at": "10 µM", "measurement": "inhibition", "value": "100%"}
{"Compound": "O=C(Nc1cnn(-c2csc(C(=O)NC3COC3)c2)c1)Nc1ccccc1Cl", "target": "PDGFRA", "read-out": "enzyme activity", "mode": "inhibitor", "tested at": "5 µM", "measurement": "remaining activity", "value": "95.2%"}
{"Compound": "O=C(N1CCS(=O)(=O)CC1)N1C[C@H](c2ccc(OC(F)(F)F)cc2)C[C@H](c2nc(C3CC3)no2)C1", "target": "PDGFRA", "read-out": "cell-free assay", "method": "competition with immobilised ligand", "tested at": "1 µM", "measurement": "remaining binding", "value": "100%"}
{"Compound": "FC(F)(F)Oc1cccc(-c2cnc3ccc(-c4ccncc4)nn23)c1", "target": "PDGFRA", "read-out": "enzyme activity", "mode": "inhibitor", "method": "radiometric", "tested at": "1 µM", "measurement": "activity vs control", "value": "70%"}
{"Compound": "COc1ccc2c(c1)O[C@H](c1ccc(OC)c(OC)c1)C[C@@H]2NC(=O)C1(c2ccc3c(c2)OC(F)(F)O3)CC1", "target": "PDGFRA", "read-out": "cell-free assay", "method": "competition with immobilised ligand", "tested at": "1 µM", "measurement": "remaining binding", "value": "87%"}
{"Compound": "CC(C)(C)c1nc(-c2cccc(NS(=O)(=O)c3c(F)cccc3F)c2F)c(-c2ccnc(N)n2)s1", "target": "PDGFRA", "read-out": "enzyme activity", "mode": "inhibitor", "method": "radiometric", "tested at": "1 µM", "measurement": "remaining activity", "value": "103%"}
{"Compound": "CN([C@@H]1CCc2c(CC(=O)O)c3cc(S(C)(=O)=O)ccc3n2C1)S(=O)(=O)c1ccc(F)cc1", "target": "PDGFRA", "read-out": "cell-free assay", "method": "competition with immobilised ligand", "tested at": "1 µM", "measurement": "remaining binding", "value": "100%"}
{"Compound": "COc1cc2ncnc(Nc3ccc(Oc4ccccc4)cc3C)c2cc1OC", "target": "PDGFRA", "read-out": "enzyme activity", "mode": "inhibitor", "tested at": "1 µM", "measurement": "inhibition", "value": "9%"}
{"Compound": "CCN(CC)c1ccc(C2=NNC(=O)CC2C)cc1[N+](=O)[O-] (stereo not drawn)", "target": "PDGFRA", "read-out": "enzyme activity", "mode": "inhibitor", "tested at": "10 µM", "measurement": "remaining activity", "value": "91%"}
{"Compound": "CCCOc1ccc(OC)c(F)c1C(=O)c1ccc(C(=O)N[C@@H]2CNC[C@H]2NC(=O)c2ccc3[nH]ncc3c2)cc1", "target": "PDGFRA V561D", "read-out": "enzyme activity", "mode": "inhibitor", "tested at": "10 µM", "measurement": "remaining activity", "value": "6%"}
{"Compound": "COc1cc(/C=C/C(=O)CC(=O)/C=C/c2ccc(O)c(OC)c2)ccc1O", "target": "PDGFRA", "read-out": "enzyme activity", "mode": "inhibitor", "tested at": "1 µM", "measurement": "activity vs control", "value": "92%"}
{"Compound": "N#CC1(c2ccccn2)CCN(Cc2cc(C(=O)N3CCCC3)c(=O)n3ccccc23)CC1", "target": "PDGFRA", "read-out": "cell-free assay", "method": "competition with immobilised ligand", "tested at": "1 µM", "measurement": "remaining binding", "value": "97%"}
{"Compound": "Cc1cc(NC(=O)c2cccc3cc(-c4cccc5[nH]nc(N)c45)ccc23)ccc1F", "target": "PDGFRA D842V", "read-out": "enzyme activity", "mode": "inhibitor", "tested at": "0.1 µM", "measurement": "activity vs control", "value": "28%"}
{"Compound": "Cc1ccc(NC(=O)c2ccc(CN3CCN(C)CC3)cc2)cc1Nc1nccc(-c2cccnc2)n1", "target": "PDGFRA", "read-out": "enzyme activity", "mode": "inhibitor", "tested at": "0.5 µM", "measurement": "activity vs control", "value": "5.9%"}
{"Compound": "CC/C(=N\\NC(=O)NCc1cccc(O)c1)c1ccc(O)c(C)c1O", "target": "Platelet-derived growth factor receptor alpha (PDGFRA, Homo sapiens, UniProt P16234, T674I)", "read-out": "enzyme activity", "mode": "inhibitor", "tested at": "0.1 µM", "measurement": "inhibition", "value": "-0.2%"}
{"Compound": "Cc1ccc(NC(=O)c2ccc(C)c(C(F)(F)F)c2)cc1C#Cc1nn(C2CCC(O)CC2)c2ncnc(N)c12 (stereo not drawn)", "target": "PDGFRA V561D", "read-out": "enzyme activity", "mode": "inhibitor", "tested at": "10 µM", "measurement": "remaining activity", "value": "0%"}
{"Compound": "CN1CCN(c2cnc3c(C4CCN(C(=O)c5ccc(OC(F)(F)F)cc5N)CC4)ncnc3c2)CC1", "target": "PDGFRA", "read-out": "cell-free assay", "method": "competition with immobilised ligand", "tested at": "1 µM", "measurement": "remaining binding", "value": "100%"}
{"Compound": "CCN(CC)CCNC(=O)c1c(C)[nH]c(/C=C2\\C(=O)Nc3ccc(F)cc32)c1C", "target": "PDGFRA", "read-out": "cell-free assay", "tested at": "0.5 µM", "measurement": "remaining signal", "value": "10.9%"}
